Laboratory results published in ChEMBL document CHEMBL1158423, “Antibacterial activity of berberine-NorA pump inhibitor hybrids with a methylene ether linking group” (2009).
Active and inactive are the calls of the source. The calls are words filed in the database; no cut-off is given here.

Key:
[1] = system: Escherichia coli; assay: Antibacterial activity against Escherichia coli BW-25116 TolC-deficient mutant after 18 hrs by twofold serial dilution method relative to berberine; assay type: functional, BW25116
In short: (§1)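 Broth microdilution with an inoculum of 10^5 cells/mL and serial 2-fold compound dilutions, run in triplicate. Plates were incubated 18 h at 37 °C and growth was read as absorbance at 600 nm. MIC was the lowest concentration giving complete growth inhibition.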

[2] = system: Escherichia coli; assay: Antibacterial activity against Escherichia coli ECM116 mar1642 overexpressing […] pump after 18 hrs by twofold serial dilution method; assay type: functional; conditions: ECM116, 18 h
In short: (§2)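 Broth microdilution with serial 2-fold dilutions of compound, cells inoculated at 10^5 per mL, in triplicate. MIC is the lowest concentration giving complete growth inhibition over 18 h at 37 °C. Growth is read as absorbance at 600 nm.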

[3] = system: Staphylococcus aureus; assay: Antibacterial activity against Staphylococcus aureus K2378 overexpressing NorA efflux pump after 18 hrs by twofold serial dilution method; assay type: functional; conditions: K2378, 18 h; in short: as §2
[4] = system: Staphylococcus aureus; assay: Antibacterial activity against Staphylococcus aureus K1758 NorA efflux pump-deficient mutant after 18 hrs by twofold serial dilution method; assay type: functional; conditions: K1758, 18 h; in short: as §2
[5] = system: Escherichia coli; assay: Antibacterial activity against Escherichia coli ECM1642 after 18 hrs by twofold serial dilution method; assay type: functional; conditions: ECM1642, 18 h
In short: (§3)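 Broth microdilution: cells at 10^5 mL−1 in broth, serial 2-fold dilutions of compound, triplicate determinations; 18 h at 37 °C; growth followed by absorbance at 600 nm. MIC taken as the lowest concentration giving complete growth inhibition.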

[6] = system: Staphylococcus aureus; assay: Antibacterial activity against wild type Staphylococcus aureus 8325-4 after 18 hrs by twofold serial dilution method relative to berberine; assay type: functional; in short: as §1
[7] = system: Escherichia coli; assay: Antibacterial activity against Escherichia coli K-12 after 18 hrs by twofold serial dilution method; assay type: functional; conditions: K-12, 18 h; in short: as §3
[8] = system: Staphylococcus aureus; assay: Antibacterial activity against Staphylococcus aureus K2378 overexpressing NorA efflux pump after 18 hrs by twofold serial dilution method relative to berberine; assay type: functional
[9] = system: Staphylococcus aureus; assay: Antibacterial activity against wild type Staphylococcus aureus 8325-4 after 18 hrs by twofold serial dilution method; assay type: functional; conditions: 8325-4, 18 h; in short: as §3
[10] = system: Escherichia coli; assay: Antibacterial activity against Escherichia coli BW-25116 TolC-deficient mutant after 18 hrs by twofold serial dilution method; assay type: functional; conditions: BW25116, 18 h; in short: as §2
[11] = system: Staphylococcus aureus; assay: Antibacterial activity against Staphylococcus aureus K1758 NorA efflux pump-deficient mutant after 18 hrs by twofold serial dilution method relative to berberine; assay type: functional
[12] = system: Escherichia coli; assay: Antibacterial activity against Escherichia coli ECM116 mar1642 overexpressing […] pump after 18 hrs by twofold serial dilution method relative to berberine; assay type: functional; in short: as §1
[13] = system: Enterococcus faecalis; assay: Antibacterial activity against Enterococcus faecalis V583 after 18 hrs by twofold serial dilution method; assay type: functional; conditions: V583, 18 h; in short: as §3
[14] = system: Enterococcus faecalis; assay: Antibacterial activity against Enterococcus faecalis MMH594 after 18 hrs by twofold serial dilution method; assay type: functional; conditions: MMH594, 18 h; in short: as §3
[15] = biological target: T1, Quinolone resistance protein NorA (Staphylococcus aureus) (UniProt P0A0J7); assay: Inhibition of NorA efflux pump in wild type Staphylococcus aureus 8325-4 assessed as increase in berberine accumulation at 3 uM
T1 sequence (whole entry): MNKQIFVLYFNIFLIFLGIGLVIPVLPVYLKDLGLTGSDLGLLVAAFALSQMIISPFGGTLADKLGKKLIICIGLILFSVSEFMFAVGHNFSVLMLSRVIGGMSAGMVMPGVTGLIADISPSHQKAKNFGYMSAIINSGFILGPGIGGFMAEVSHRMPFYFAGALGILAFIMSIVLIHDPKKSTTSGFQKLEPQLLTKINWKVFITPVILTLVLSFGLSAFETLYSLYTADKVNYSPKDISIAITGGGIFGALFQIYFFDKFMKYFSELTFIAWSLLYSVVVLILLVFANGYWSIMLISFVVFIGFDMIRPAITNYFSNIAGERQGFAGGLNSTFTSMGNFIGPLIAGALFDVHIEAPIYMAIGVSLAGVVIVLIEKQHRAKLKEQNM
In short: (§4)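 Cells are grown at 37 °C to OD600 1.5 and washed twice in PBS. They are energised in PBS with 10 mM dextrose (OD ~0.8) for 1 h at 37 °C with aeration, washed, then diluted to OD ~0.3 in PBS. Compounds are added at 3 μM final. Accumulation is followed by fluorescence at ex/em 355/517 nm, with cell-free background subtracted.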

[16] = biological target: T1, Quinolone resistance protein NorA (Staphylococcus aureus); assay: Inhibition of NorA efflux pump in wild type Staphylococcus aureus 8325-4 assessed as potentiation of EtBr uptake at 3 uM
In short: (§5)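 Cells are prepared as for the accumulation assay: grown to OD600 1.5, washed in PBS, energised 1 h at 37 °C in PBS with 10 mM dextrose, then diluted to OD ~0.3 in PBS. The inhibitor (3 μM final) is added before ethidium bromide. Uptake is read by fluorescence at ex/em 530/600 nm, with cell-free background subtracted.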

[17] = biological target: T1, Quinolone resistance protein NorA (Staphylococcus aureus); assay: Inhibition of NorA efflux pump in Staphylococcus aureus K2378 overexpressing NorA efflux pump overexpressing NorA efflux pump assessed as increase in berberine accumulation at 3 uM; in short: as §4
[18] = biological target: T1, Quinolone resistance protein NorA (Staphylococcus aureus); assay: Inhibition of NorA efflux pump in Staphylococcus aureus K2378 overexpressing NorA efflux pump assessed as potentiation of EtBr uptake at 3 uM; in short: as §5
[19] = system: Enterococcus faecalis; assay: Antibacterial activity against Enterococcus faecalis OG1RF after 18 hrs by twofold serial dilution method; assay type: functional; in short: as §3
[20] = biological target: T1, Quinolone resistance protein NorA (Staphylococcus aureus); assay: Inhibition of NorA efflux pump in Staphylococcus aureus K2378 overexpressing NorA efflux pump assessed as inhibition of EtBr efflux at 3 uM
In short: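 K2378 cells are grown at 37 °C to OD ~0.9, washed in PBS and loaded with 3 μM ethidium bromide plus 30 μg/mL reserpine for 20 min at 37 °C. After ice-cold washes, they are added at OD 0.3 to ice-cold PBS with 10 mM dextrose containing inhibitor at 3 μM final. The no-efflux control is PBS without dextrose plus reserpine. Efflux is read at ex/em 530/600 nm.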

[21] = biological target: T1, Quinolone resistance protein NorA (Staphylococcus aureus); assay: Inhibition of NorA efflux pump in Staphylococcus aureus K1758 NorA efflux pump-deficient mutant assessed as increase in berberine accumulation at 3 uM; in short: as §4
[22] = biological target: T1, Quinolone resistance protein NorA (Staphylococcus aureus); assay: Inhibition of NorA efflux pump in Staphylococcus aureus K1758 NorA efflux pump-deficient mutant assessed as potentiation of EtBr uptake at 3 uM; in short: as §5
[23] = system: Nucleic Acid; assay: Binding affinity to D1 duplex DNA by electrospray ionization mass spectrometry; assay type: nucleic-acid assay
In short: (§6)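 Duplex D1, D2 or forked F10 was annealed from complementary strands in 0.1 M ammonium acetate. ESI-MS used a 100 V cone voltage; thirty acquisitions were combined, baseline-subtracted and smoothed.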

[24] = system: Nucleic Acid; assay: Binding affinity to quadruplex Q1 DNA by electrospray ionization mass spectrometry; assay type: nucleic-acid assay
[25] = system: Nucleic Acid; assay: Binding affinity to D2 duplex DNA by electrospray ionization mass spectrometry; assay type: nucleic-acid assay; in short: as §6
[26] = system: Nucleic Acid; assay: Binding affinity to quadruplex Q3 DNA by electrospray ionization mass spectrometry; assay type: nucleic-acid assay
[27] = system: Nucleic Acid; assay: Binding affinity to F10 duplex DNA by electrospray ionization mass spectrometry; assay type: nucleic-acid assay; in short: as §6

COc1ccc2c(OCc3ccccn3)c3[n+](cc2c1OC)CCc1cc2c(cc1-3)OCO2.[Br-]
fold change (FC) [1]: 2
MIC [2]: 191 µM
MIC [3]: > 191 µM
MIC [4]: 191 µM
MIC [5]: > 191 µM
fold change (FC) [6]: <2
MIC [7]: > 191 µM
fold change (FC) [8]: >3
MIC [9]: > 191 µM
MIC [10]: 191 µM
fold change (FC) [11]: <5
fold change (FC) [12]: 2

COc1ccc2c(Cc3ccccc3-c3cc4cc([N+](=O)[O-])ccc4[nH]3)c3[n+](cc2c1OC)CCc1cc2c(cc1-3)OCO2
MIC [13]: 6.3 µM
MIC [14]: 6.3 µM
MIC [2]: > 150 µM
Activity [15]: Active
MIC [3]: 3.1 µM
Activity [16]: Active
Activity [17]: Active
Activity [18]: Active
MIC [4]: 3.1 µM
MIC [5]: > 150 µM
MIC [19]: 6.3 µM
MIC [7]: > 150 µM
Activity [20]: Active
Activity [21]: Active
MIC [9]: 3.1 µM
MIC [10]: > 150 µM
Activity [22]: Active

COc1ccc2cc3[n+](cc2c1OC)CCc1cc2c(cc1-3)OCO2 [BERBERINE CHLORIDE]
MIC [13]: > 650 µM
MIC [14]: > 650 µM
MIC [2]: 325 µM
MIC [3]: > 650 µM
MIC [4]: 40 µM
MIC [5]: > 2600 µM
MIC [19]: 650 µM
MIC [7]: > 2600 µM
MIC [9]: 325 µM
MIC [10]: 325 µM

COc1ccc2c(OCc3ccc4ccccc4c3)c3[n+](cc2c1OC)CCc1cc2c(cc1-3)OCO2.[Br-]
Activity [23]: 30%
fold change (FC) [1]: 30
MIC [2]: 21.9 µM
MIC [3]: 21.9 µM
MIC [4]: 5.5 µM
MIC [5]: > 175 µM
fold change (FC) [6]: 30
MIC [7]: > 175 µM
fold change (FC) [8]: >30
Activity [24]: 100%
MIC [9]: 10.9 µM
Activity [25]: 20%
Activity [26]: 67%
MIC [10]: 10.9 µM
fold change (FC) [11]: 7
fold change (FC) [12]: 15
Activity [27]: 15%

COc1ccc2c(OCc3ccc(C#N)cc3)c3[n+](cc2c1OC)CCc1cc2c(cc1-3)OCO2.[Br-]
fold change (FC) [1]: 4
MIC [2]: 45.7 µM
MIC [3]: > 183 µM
MIC [4]: 91.4 µM
MIC [5]: > 183 µM
fold change (FC) [6]: 2
MIC [7]: > 183 µM
fold change (FC) [8]: 4
MIC [9]: 183 µM
MIC [10]: 91.4 µM
fold change (FC) [11]: <2
fold change (FC) [12]: 7

COc1ccc2c(OCc3ccccc3)c3[n+](cc2c1OC)CCc1cc2c(cc1-3)OCO2.[Br-]
fold change (FC) [1]: 27
MIC [2]: 24 µM
MIC [3]: 95.8 µM
MIC [4]: 12 µM
MIC [5]: > 192 µM
fold change (FC) [6]: 14
MIC [7]: > 192 µM
fold change (FC) [8]: 7
MIC [9]: 24 µM
MIC [10]: 12 µM
fold change (FC) [11]: 3
fold change (FC) [12]: 14
